Series [1] is described as follows: Cytotoxicity against HEK293 cells after 24 hrs. The class given is cell-based. Conditions: human, read-out: LC50. The gist of the method:
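HEK 293 cells seeded at 2 × 10⁵ cells per well; compounds added 24 h after seeding at 1% final DMSO. Living cell mass determined after 24 h incubation; LC₅₀ calculated. Doxorubicin positive control, rifampicin negative control. Mean of more than three repeats.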

A short description of series [2]: Half life in rat liver S9 fraction at 1 uM by LC-MS/MS analysis. It is filed as ADME, subcellular. Summed up: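 Test compound at 1 μM with 1 mg/mL pooled rat liver S9, 2 mM NADPH regenerating system, 1 mM UDPGA and 0.1 mM PAPS (phase I and II), 37 °C. Sampled at 0, 5, 15 and 60 min and quenched with 2 volumes of cold acetonitrile containing internal standard. Remaining compound measured by LC-MS/MS to give t1/2 and CLint; mean of more than three repeats.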

The nature of series [3]: Half life in human liver S9 fraction at 1 uM by LC-MS/MS analysis. It is filed as ADME, subcellular. Summed up:
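Pooled human liver S9 fraction, 1 mg/mL, with 2 mM NADPH regenerating system, 1 mM UDPGA and 0.1 mM PAPS (phase I and II). Compound at 1 μM, 37 °C, sampled at 0, 5, 15 and 60 min. Stopped with cold acetonitrile containing internal standard. Remaining compound measured by LC-MS/MS and used to derive t1/2. Mean of more than three repeats.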

The target of series [4] is T1, Cytochrome P450 11B1, mitochondrial (Rattus norvegicus, UniProt P15393).
T1 sequence (P15393 whole entry): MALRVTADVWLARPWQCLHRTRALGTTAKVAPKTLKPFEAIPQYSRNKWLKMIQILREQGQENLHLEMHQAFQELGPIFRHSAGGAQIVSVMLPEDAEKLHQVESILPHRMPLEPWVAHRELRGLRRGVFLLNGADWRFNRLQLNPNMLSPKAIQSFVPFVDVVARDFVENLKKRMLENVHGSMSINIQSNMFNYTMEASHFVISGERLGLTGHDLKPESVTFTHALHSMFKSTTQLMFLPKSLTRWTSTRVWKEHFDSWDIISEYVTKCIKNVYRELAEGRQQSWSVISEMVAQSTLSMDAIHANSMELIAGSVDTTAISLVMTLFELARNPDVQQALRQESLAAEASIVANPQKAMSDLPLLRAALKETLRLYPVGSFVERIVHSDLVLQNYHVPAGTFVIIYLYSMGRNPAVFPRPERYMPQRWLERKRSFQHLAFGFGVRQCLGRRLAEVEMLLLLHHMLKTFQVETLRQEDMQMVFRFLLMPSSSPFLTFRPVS
Nature of the series: Inhibition of rat CYP11B1 expressed in hamster V79MZh cells using [1,2-3H]-11-deoxycorticosterone as substrate. It is filed as cell-based. The gist of the method: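 V79MZh cells expressing rat CYP11B1 were incubated with [1,2-3H]-11-deoxycorticosterone (100 nM) and inhibitor at varying concentrations. IC50 is the mean of more than three repeats.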

Series [5] can be described thus: Half life in human plasma at 1 uM by LC-MS/MS analysis. It is filed as ADME, cell-free. Summed up:
(§1)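 Compound at 1 μM in pooled heparinized plasma of the stated species, 37 °C, sampled at 0, 10, 30, 60 and 150 min. Proteins precipitated with 5 volumes of cold acetonitrile containing internal standard. Remaining compound quantified by LC-MS/MS to give half-life.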

Series [6] is filed under the species Homo sapiens. Nature of the series: Selectivity factor, ratio of IC50 for human CYP11B2 to IC50 for human CYP11B1. The gist of the method: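 V79MZh hamster fibroblasts expressing human CYP11B1 or CYP11B2 were incubated with [1,2-3H]-11-deoxycorticosterone (100 nM) plus inhibitor at a range of concentrations. […] The selectivity factor is IC50(CYP11B2)/IC50(CYP11B1).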

Series [7] addresses T2, Cytochrome P450 2A6 (Homo sapiens, UniProt P11509).
T2 sequence (P11509 whole entry): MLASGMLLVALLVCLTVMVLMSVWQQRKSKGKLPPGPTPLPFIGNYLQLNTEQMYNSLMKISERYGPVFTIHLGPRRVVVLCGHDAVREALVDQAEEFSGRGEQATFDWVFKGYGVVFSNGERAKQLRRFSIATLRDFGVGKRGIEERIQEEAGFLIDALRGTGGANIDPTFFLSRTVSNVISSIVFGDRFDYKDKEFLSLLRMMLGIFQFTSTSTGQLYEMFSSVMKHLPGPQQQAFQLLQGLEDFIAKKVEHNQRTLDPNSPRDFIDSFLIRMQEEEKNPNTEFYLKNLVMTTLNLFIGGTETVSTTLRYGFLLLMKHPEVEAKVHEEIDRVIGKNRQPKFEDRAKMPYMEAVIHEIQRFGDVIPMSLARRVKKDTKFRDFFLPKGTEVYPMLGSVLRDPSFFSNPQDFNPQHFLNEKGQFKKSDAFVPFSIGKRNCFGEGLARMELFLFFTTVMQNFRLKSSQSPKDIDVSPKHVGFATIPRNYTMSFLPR
Nature of the series: Inhibition of CYP2A6 (unknown origin) using coumarin as substrate. The class given is ADME. The gist of the method:
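Commercial CYP2A6/coumarin inhibitor screening kit with coumarin as substrate at 3 μM, run per the kit instructions. IC50 determined.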

Series [8] concerns the target T3, CYP17 (Homo sapiens, UniProt P05093).
T3 sequence (P05093 whole entry): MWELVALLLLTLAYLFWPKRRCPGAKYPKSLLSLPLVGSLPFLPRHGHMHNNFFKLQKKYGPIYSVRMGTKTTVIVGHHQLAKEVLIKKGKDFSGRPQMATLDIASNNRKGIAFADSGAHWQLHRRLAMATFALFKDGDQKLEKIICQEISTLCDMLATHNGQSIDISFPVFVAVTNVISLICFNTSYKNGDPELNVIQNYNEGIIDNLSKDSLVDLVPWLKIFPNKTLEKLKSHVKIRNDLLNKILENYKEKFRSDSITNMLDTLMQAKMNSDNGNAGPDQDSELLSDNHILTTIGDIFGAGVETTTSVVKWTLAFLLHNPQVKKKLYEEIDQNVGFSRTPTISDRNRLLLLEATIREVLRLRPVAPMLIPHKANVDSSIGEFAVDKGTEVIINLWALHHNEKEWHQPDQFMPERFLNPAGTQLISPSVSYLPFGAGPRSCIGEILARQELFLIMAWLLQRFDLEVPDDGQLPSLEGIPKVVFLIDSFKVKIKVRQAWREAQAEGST
Briefly: Inhibition of human CYP17 expressed in Escherichia coli co-expressing rat NADPH-P450 reductase using progesterone as substrate at 2 uM relative to control. The settings on record: probe progesterone. The gist of the method: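 Human CYP17 expressed in E. coli, co-expressing rat NADPH-P450 reductase. Progesterone substrate at 25 μM with NADPH cofactor. Test compound at 2 μM. Percent inhibition is the mean of at least three experiments (deviations <25%); values ≤5% are treated as not significant.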

For series [9], the target named is Cytochrome P450 3A4 (Homo sapiens, UniProt P08684). Briefly: Inhibition of CYP3A4 (unknown origin) using 7-benzyloxy trifluoromethylcoumarin as substrate. It is filed as ADME. Summed up:
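Commercial CYP3A4/BFC inhibitor screening kit with 7-benzyloxy-trifluoromethylcoumarin as substrate at 50 μM, run per the kit instructions. IC50 determined.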

The nature of series [10]: Half life in rat plasma at 1 uM by LC-MS/MS analysis. It is filed as ADME, cell-free. Summed up: as §1

Sequence of Cytochrome P450 3A4 (P08684 whole entry): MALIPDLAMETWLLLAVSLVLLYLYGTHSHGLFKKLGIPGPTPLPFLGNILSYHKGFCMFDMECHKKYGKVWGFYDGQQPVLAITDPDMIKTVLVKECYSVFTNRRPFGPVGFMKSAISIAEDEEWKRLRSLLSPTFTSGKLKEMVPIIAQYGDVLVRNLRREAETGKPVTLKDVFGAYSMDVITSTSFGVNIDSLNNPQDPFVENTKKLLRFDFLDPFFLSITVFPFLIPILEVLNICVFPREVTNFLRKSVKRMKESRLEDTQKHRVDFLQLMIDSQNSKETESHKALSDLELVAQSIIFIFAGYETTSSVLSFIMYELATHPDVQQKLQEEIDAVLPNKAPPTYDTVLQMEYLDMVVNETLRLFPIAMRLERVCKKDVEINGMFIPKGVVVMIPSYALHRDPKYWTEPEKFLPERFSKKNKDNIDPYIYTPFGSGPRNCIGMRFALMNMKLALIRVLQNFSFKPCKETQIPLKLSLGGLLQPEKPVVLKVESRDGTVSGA

In the case of `Cc1cncc(Cc2ccc(-c3ccccc3)nc2)c1`, the CC50 at 24 h in [1] was 61.4 µM. Also, the half-life at 1 µM in series [2] was 0.267 h; in [3] it was over 2.5 h; in [5], over 2.5 h; in series [10] it was over 2.5 h. Besides, the IC50 in series [4] amounted to 2.44 µM; in series [7], 106 µM; in series [9], 1.1 µM. In [6], the Ratio IC50 was 15.1. The inhibition at 2 µM in [8] worked out at 5%.

A word on the half-life: it is how long it takes for the measured level to halve. High values mean slow decline, low ones rapid decline. As a reminder, the IC50 is the concentration that inhibits the measured activity by half. The low end stands for higher potency, the high end for lower potency. The inhibition is the drop in the measured response relative to a control, in per cent. Read a low inhibition as a response near the control.
